Data taken from PMC9163588 (The Journal of Biological Chemistry, 2022).

Tests used:
PhlH [1] = molecular target: T1, PhlH (Pseudomonas fluorescens, UniProt Q4JIX5, F173A); assay: isothermal titration calorimetry; assay type: binding
T1 sequence (Q4JIX5 1-225 F173A): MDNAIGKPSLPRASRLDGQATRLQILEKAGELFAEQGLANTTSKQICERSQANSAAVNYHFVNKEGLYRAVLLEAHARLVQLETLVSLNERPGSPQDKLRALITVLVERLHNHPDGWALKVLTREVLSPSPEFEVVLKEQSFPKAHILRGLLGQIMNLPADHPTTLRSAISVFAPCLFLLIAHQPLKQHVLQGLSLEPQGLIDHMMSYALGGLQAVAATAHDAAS
Procedure, shortened: (§1)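 N-terminally His6-tagged full-length PhlH from P. fluorescens 2P24, with point mutants made by site-directed mutagenesis. Expressed in E. coli Rosetta (DE3) (0.2 mM IPTG, 16 °C, 20 h), then Ni-NTA and gel filtration. ITC at 25 °C in degassed 20 mM Tris-HCl pH 8.0, 100 mM NaCl, 0.5% DMSO. Cell held 0.05–0.1 mM protein; syringe held 0.5–1 mM test compound. First 0.4 µl injection discarded, then 19 × 2.0 µl injections at 2-min spacing. Dilution heats subtracted; one-site fit gave Kd.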

PhlH [2] = molecular target: T2, PhlH (Pseudomonas fluorescens, UniProt Q4JIX5, L85A); assay: isothermal titration calorimetry; assay type: binding
T2 sequence (Q4JIX5 1-225 L85A): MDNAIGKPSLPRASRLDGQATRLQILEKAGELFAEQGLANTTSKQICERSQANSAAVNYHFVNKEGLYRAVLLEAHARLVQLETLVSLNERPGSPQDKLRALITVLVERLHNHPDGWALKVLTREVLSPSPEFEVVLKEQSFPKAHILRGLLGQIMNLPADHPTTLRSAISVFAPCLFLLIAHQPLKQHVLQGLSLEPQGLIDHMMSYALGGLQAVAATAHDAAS
Procedure, shortened: as §1

PhlH [3] = molecular target: T3, PhlH (Pseudomonas fluorescens, UniProt Q4JIX5, L186A); assay: isothermal titration calorimetry; assay type: binding
T3 sequence (Q4JIX5 1-225 L186A): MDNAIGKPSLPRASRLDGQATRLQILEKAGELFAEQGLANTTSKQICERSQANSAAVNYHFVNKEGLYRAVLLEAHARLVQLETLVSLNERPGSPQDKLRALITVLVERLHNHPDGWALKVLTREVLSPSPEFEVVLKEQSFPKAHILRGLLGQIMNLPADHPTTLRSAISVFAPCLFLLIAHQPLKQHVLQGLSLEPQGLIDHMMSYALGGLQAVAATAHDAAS
Procedure, shortened: as §1

PhlH [4] = molecular target: T4, PhlH (Pseudomonas fluorescens, UniProt Q4JIX5, V190A); assay: isothermal titration calorimetry; assay type: binding
T4 sequence (Q4JIX5 1-225 V190A): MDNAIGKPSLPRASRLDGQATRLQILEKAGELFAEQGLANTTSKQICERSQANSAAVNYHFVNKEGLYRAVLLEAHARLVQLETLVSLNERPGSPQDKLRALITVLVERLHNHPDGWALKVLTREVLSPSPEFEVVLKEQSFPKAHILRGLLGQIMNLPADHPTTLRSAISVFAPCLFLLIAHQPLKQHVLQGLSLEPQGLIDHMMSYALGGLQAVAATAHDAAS
Procedure, shortened: as §1

PhlH [5] = molecular target: T5, PhlH (Pseudomonas fluorescens, UniProt Q4JIX5, R124A); assay: isothermal titration calorimetry; assay type: binding
T5 sequence (Q4JIX5 1-225 R124A): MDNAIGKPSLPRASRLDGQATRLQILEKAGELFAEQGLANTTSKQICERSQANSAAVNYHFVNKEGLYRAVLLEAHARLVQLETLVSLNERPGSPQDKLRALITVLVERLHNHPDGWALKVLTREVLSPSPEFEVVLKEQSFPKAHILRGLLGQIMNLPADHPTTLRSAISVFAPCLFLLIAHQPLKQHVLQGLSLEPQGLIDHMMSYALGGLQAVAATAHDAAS
Procedure, shortened: as §1

PhlH [6] = molecular target: T6, PhlH (Pseudomonas fluorescens, UniProt Q4JIX5, H76A); assay: isothermal titration calorimetry; assay type: binding
T6 sequence (Q4JIX5 1-225 H76A): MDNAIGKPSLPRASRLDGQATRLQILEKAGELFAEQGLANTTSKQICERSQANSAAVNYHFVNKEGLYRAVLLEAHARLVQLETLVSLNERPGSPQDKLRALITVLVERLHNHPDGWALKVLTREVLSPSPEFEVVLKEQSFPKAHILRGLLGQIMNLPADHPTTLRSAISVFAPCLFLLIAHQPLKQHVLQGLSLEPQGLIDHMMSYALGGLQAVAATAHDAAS
Procedure, shortened: as §1

PhlH R124A = molecular target: T7, PhlH R124A (Pseudomonas fluorescens 2P24, UniProt Q4JIX5 1-225, R124A); assay: EMSA
T7 sequence: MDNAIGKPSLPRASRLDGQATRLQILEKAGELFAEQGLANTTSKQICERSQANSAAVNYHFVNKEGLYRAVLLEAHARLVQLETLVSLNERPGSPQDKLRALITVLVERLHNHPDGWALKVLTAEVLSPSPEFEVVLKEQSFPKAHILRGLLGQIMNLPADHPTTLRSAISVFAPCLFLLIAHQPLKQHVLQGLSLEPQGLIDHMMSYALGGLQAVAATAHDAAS

**Q.** For `CC(=O)c1c(O)cc(O)c(C(C)=O)c1O` [2,4-DAPG], which Kd (PhlH [1]) is on record?
**A.** 20.2 µM

**Q.** And the Kd (PhlH [2])?
**A.** 39 µM

**Q.** And the Kd (PhlH [3])?
**A.** 15.4 µM

**Q.** What about the Kd (PhlH [4]) of the same molecule?
**A.** 24.3 µM

**Q.** And the Kd (PhlH [5])?
**A.** 13.2 µM

**Q.** And the Kd (PhlH [6])?
**A.** 10.9 µM

B1: F1 (phlG operator / upstream region) (dsDNA)
DNA 1: TAGTTCTAATTCAAATTTGACTTTTTATTT
DNA 2: AAATAAAAAGTCAAATTTGAATTAGAACTA
**Q.** Does B1 bind (PhlH R124A)?
**A.** no binding
